Reference: PMC12166256 (Clinical Pharmacology and Therapeutics, 2025)
Marks after values point to notes of the source that are not given here.

Test: SAD study: plasma pharmacokinetics
Type: in vivo, human
Settings: for plasma concentrations: SAD 5 mg, below the LLOQ
Method in brief: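 Healthy males aged 18–55 got single oral doses in six SAD cohorts (5–600 mg), 6 active and 2 placebo per cohort, all fasted. Plasma was drawn pre-dose and at 1, 2, 3, 4, 6, 8, 12, 18, 24, 36, 48, 60 and 72 h; 96 h only for dose levels 4–6. LC–MS/MS, LLOQ 2 ng/mL. Non-compartmental parameters; AUC excluded when extrapolation exceeded 30%.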

In the case of `CN1C(=O)c2cccc(OC(F)F)c2[C@H]2C[C@@H]1c1nc3ccc(-c4cnc(C5(N)CCC5)nc4)cc3n12` [Balinatunfib], the plasma concentrations is reported as under 2 ng/mL, the plasma concentrations (listed as balinatunfib) is reported as “In the SAD study, all doses were administered under fasted conditions. The PK parameters were not calculable for any participant receiving a single dose of 5 mg balinatunfib, as all concentrations were below the LLOQ (2 ng/mL)” and the “C max, geometric mean” value (SAD 20 mg fasted) is reported as “(5.12) [24] ng/mL”. The “C max, mean ± SD” value (SAD 20 mg fasted) was 5.25 ± 1.24 ng/mL, the “t last, median” value (SAD 20 mg fasted) was 18.05 h and the “t max, median” value (SAD 20 mg fasted) was 5.00 h. The “AUC (0 to infinity), mean” value (SAD 20 mg fasted, n = 1) was 101 ^b ± NC ng·h/mL, the “t 1/2z, geometric mean” value (SAD 20 mg fasted, n = 5) was “(13.6) [48] h” and the “t 1/2z, mean” value (SAD 20 mg fasted, n = 5) was 15.0 ^c ± 7.21 h. For the same molecule, the “AUC (0 to infinity), geometric mean” value (SAD 60 mg fasted) was “(409) [25] ng·h/mL”, the “AUC (0 to infinity), mean ± SD” value (SAD 60 mg fasted) was 420 ± 103 ng·h/mL and the “C max, geometric mean” value (SAD 60 mg fasted) was “(20.5) [24] ng/mL”. For the same molecule, the “C max, mean ± SD” value (SAD 60 mg fasted) was 21.0 ± 5.08 ng/mL, the “t 1/2z, geometric mean” value (SAD 60 mg fasted) was “(20.9) [28] h” and the “t 1/2z, mean ± SD” value (SAD 60 mg fasted) was 21.6 ± 6.14 h. The “t last, median” value (SAD 60 mg fasted) was 48.00 h, the “t max, median” value (SAD 60 mg fasted) was 2.50 h and the “AUC (0 to infinity), geometric mean” value (SAD 180 mg fasted) was “(2,330) [32] ng·h/mL”. For the same molecule, the “AUC (0 to infinity), mean ± SD” value (SAD 180 mg fasted) was 2,450 ± 782 ng·h/mL, the “C max, geometric mean” value (SAD 180 mg fasted) was “(117) [36] ng/mL” and the “C max, mean ± SD” value (SAD 180 mg fasted) was 122 ± 43.7 ng/mL. The “t 1/2z, geometric mean” value (SAD 180 mg fasted) was “(27.1) [17] h”, the “t 1/2z, mean ± SD” value (SAD 180 mg fasted) was 27.4 ± 4.74 h and the “t last, median” value (SAD 180 mg fasted) was 96.21 h. For the same molecule, the “t max, median” value (SAD 180 mg fasted) was 2.50 h, the “AUC (0 to infinity), geometric mean” value (SAD 400 mg fasted) was “(4,220) [49] ng·h/mL” and the “AUC (0 to infinity), mean ± SD” value (SAD 400 mg fasted) was 4,580 ± 2,240 ng·h/mL. The “C max, geometric mean” value (SAD 400 mg fasted) was “(261) [49] ng/mL”, the “C max, mean ± SD” value (SAD 400 mg fasted) was 285 ± 139 ng/mL and the “t 1/2z, geometric mean” value (SAD 400 mg fasted) was “(24.0) [26] h”. The “t 1/2z, mean ± SD” value (SAD 400 mg fasted) was 24.7 ± 6.47 h, the “t last, median” value (SAD 400 mg fasted) was 96.16 h and the “t max, median” value (SAD 400 mg fasted) was 3.00 h. For the same molecule, the “AUC (0 to infinity), geometric mean” value (SAD 600 mg fasted) was “(8,900) [37] ng·h/mL”, the “AUC (0 to infinity), mean ± SD” value (SAD 600 mg fasted) was 9,640 ± 3,540 ng·h/mL and the “C max, geometric mean” value (SAD 600 mg fasted) was “(483) [39] ng/mL”. For the same molecule, the “C max, mean ± SD” value (SAD 600 mg fasted) was 525 ± 206 ng/mL, the “t 1/2z, geometric mean” value (SAD 600 mg fasted) was “(23.9) [22] h” and the “t 1/2z, mean ± SD” value (SAD 600 mg fasted) was 24.4 ± 5.43 h. For the same molecule, the “t last, median” value (SAD 600 mg fasted) was 96.01 h and the “t max, median” value (SAD 600 mg fasted) was 3.00 h.
